One test deals with T1, hOCT1 (Homo sapiens, UniProt O15245).
T1 sequence (O15245 1-554): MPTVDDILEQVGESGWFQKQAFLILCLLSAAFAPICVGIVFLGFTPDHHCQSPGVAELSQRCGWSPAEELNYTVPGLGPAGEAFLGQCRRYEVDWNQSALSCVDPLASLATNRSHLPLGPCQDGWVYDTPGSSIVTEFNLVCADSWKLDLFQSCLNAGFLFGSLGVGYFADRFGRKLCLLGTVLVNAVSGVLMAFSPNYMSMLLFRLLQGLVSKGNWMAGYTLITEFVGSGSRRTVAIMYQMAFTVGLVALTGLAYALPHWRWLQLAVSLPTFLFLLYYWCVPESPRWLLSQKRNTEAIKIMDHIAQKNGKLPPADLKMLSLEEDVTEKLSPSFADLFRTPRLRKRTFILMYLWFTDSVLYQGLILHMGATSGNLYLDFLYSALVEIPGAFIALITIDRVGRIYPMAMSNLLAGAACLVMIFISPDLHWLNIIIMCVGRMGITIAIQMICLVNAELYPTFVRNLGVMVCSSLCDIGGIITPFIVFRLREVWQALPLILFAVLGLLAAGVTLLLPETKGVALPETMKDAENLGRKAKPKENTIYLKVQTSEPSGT
The experiment in a line: Inhibition of 14C-TEA uptake in hOCT1-transfected cells by liquorice ingredients. It counts as in vitro ADME. As to conditions: read-out: IC50 on hOCT1; 14C-TEA probe, 5 min. A digest of the protocol: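 Transfected and mock cells were seeded at 2 × 10^5/well and grown 48 h. They were then exposed at 37 °C to test compound at 1, 3, 10, 30 and 100 μmol L−1 (DMSO <0.2%) with either 5 μmol L−1 14C-PAH for 2 min (hOAT1) or 5 μmol L−1 14C-TEA for 5 min (hOCT1). Uptake was stopped with cold DPBS and three rinses, cells lysed in 0.1 mol L−1 NaOH, counted by liquid scintillation (dpm), and IC50 calculated.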

The target in another test is T2, hOATP2B1 (Homo sapiens, UniProt O94956).
T2 sequence (O94956 1-709): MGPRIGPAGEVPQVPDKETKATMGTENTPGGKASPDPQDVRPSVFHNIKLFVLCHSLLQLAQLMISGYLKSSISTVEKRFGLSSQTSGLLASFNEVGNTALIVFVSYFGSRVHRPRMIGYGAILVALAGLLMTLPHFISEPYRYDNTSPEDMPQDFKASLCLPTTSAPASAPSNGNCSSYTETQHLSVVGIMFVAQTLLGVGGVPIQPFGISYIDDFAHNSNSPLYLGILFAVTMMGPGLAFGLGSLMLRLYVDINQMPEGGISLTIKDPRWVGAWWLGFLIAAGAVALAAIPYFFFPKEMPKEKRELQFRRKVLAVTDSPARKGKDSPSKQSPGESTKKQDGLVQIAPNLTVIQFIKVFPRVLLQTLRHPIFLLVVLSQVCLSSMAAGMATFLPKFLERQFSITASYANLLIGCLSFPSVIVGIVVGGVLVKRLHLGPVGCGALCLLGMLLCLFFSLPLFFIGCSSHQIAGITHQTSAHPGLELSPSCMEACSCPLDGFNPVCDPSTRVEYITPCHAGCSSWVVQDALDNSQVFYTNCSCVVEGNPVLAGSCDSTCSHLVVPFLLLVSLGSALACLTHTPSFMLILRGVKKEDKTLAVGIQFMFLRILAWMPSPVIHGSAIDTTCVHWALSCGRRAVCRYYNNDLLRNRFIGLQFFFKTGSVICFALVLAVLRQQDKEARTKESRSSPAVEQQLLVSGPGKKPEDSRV
It counts as in vitro ADME. A digest of the protocol:
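Transfected and mock cells were incubated 2 min at 37 °C with 200 nmol L−1 3H-ES plus test compound. The screen used a single 100 μmol L−1 concentration with reference inhibitors as positive controls, giving an inhibition rate (n = 3, mean ± sd). […] DMSO was <0.2%. Cells were stopped with cold DPBS, rinsed three times, lysed in 0.1 mol L−1 NaOH and counted by scintillation (dpm).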

Turning to `C=CC(C)(C)c1cc(/C=C/C(=O)c2ccc(O)cc2)c(OC)cc1O` [licochalcone A], the IC50 (as a rule, the concentration that inhibits the measured activity by half) is 14 µM on hOCT1 and 1.09 µM at hOATP2B1 (read-out: IC50 on hOATP2B1, 3H-ES probe, 2 min). In addition, the “inhibition of hOATP2B1” value against hOATP2B1 (screening at 100 μm) was “strong inhibitors”.

These data come from PMC9064382 (RSC Advances, 2019).
